Assay results reported in ChEMBL document CHEMBL1145471, “Small molecule regulators of autophagy identified by an image-based high-throughput screen” (Proc Natl Acad Sci U S A, 2007).
Calls of active or inactive are those of the source. The rule behind the calls is not given here.

Assays:
H4 [1] = assay: Increase in ratio of light chain 3 subunit 2 to light chain 3 subunit 1 in human H4 cells at 5.3 uM after 4 hrs by Western blot; format: functional, cell-based
Summary of the method: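 H4 cells were treated with each compound for 4 h, then lysed. Lysates were immunoblotted with anti-LC3 antibody, with actin as loading control. LC3II and LC3I bands were compared as an LC3II/LC3I ratio.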

H4 [2] = assay: Reduction of poly(Q) level in human H4 cells expressing EGFP-Q79-HA after 24 hrs; format: functional, cell-based
Summary of the method: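 H4 cells were transiently transfected with an EGFP-Q79-HA expression vector. The medium was replaced 6 h after transfection and compounds were added. Poly(Q) was detected with anti-HA antibody.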

[3] = target: Serine/threonine-protein kinase mTOR (Homo sapiens, UniProt P42345); assay: Effect on mTOR phosphorylation in human H4 cells at 5.3 uM after 4 hrs; format: cell-based
Summary of the method: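 H4 cells exposed to compound for 4 h. Lysates analysed by Western blot with anti-phospho and anti-total mTOR antibodies, with actin as loading control. Rapamycin served as reference.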

H4 [4] = assay: Increase in light chain 3-GFP+ autophagosome vesicle number per cell in human H4 cells at 5.3 uM after 24 hrs by high throughput fluorescence microscopy relative to control; format: functional
Summary of the method: (§1)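 H4 cells stably expressing LC3-GFP, kept in DMEM/10% FBS at 37°C, 5% CO2, were seeded in 96-well plates and exposed to compound for 24 h. Cells were then fixed in 4% paraformaldehyde and stained with 3 μg/ml DAPI. Automated fluorescence microscopy scored the number, size and intensity of LC3-GFP spots. Values are percent of DMSO wells, in triplicate, mean ± SD. Rapamycin served as positive control.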

H4 [5] = assay: Increase in light chain 3-GFP+ autophagosome vesicle area per cell in human H4 cells at 5.3 uM after 24 hrs by high throughput fluorescence microscopy relative to control; format: functional
Summary of the method: (§2)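 H4 cells stably expressing LC3-GFP, seeded in 96-well plates and exposed to compound for 24 h; fixed in 4% paraformaldehyde, nuclei stained with 3 μg/ml DAPI. Automated fluorescence microscopy scored number, size and intensity of LC3-GFP spots; values expressed relative to DMSO-treated wells, rapamycin positive control. Triplicate wells, mean ± SD; experiments repeated three times.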

H4 [6] = assay: Increase in light chain 3-GFP+ autophagosome vesicle intensity per cell in human H4 cells at 5.3 uM after 24 hrs by high throughput fluorescence microscopy relative to control; format: functional; summary of the method: as §2
H4 [7] = assay: Increase in FYVE-RFP+ vesicle intensity per cell in human H4 cells after 2 hrs relative to control; format: functional; parameters: concentration or dose not given beside the values
Summary of the method: (§3)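 H4 cells stably expressing FYVE-RFP (H4-FYVE), grown in DMEM with 10% FBS, penicillin/streptomycin and 2 mM L-glutamine at 37°C, 5% CO2, seeded in 96-well plates and exposed to compound. Fixed in 4% paraformaldehyde, nuclei stained with 3 μg/ml DAPI, FYVE-RFP+ vesicles quantified by high-throughput fluorescence microscopy against DMSO control. Triplicate wells, mean ± SD.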

H4 [8] = assay: Increase in FYVE-RFP+ vesicle intensity per cell in human H4 cells after 4 hrs relative to control; format: functional; parameters: concentration or dose not given beside the values; summary of the method: as §3
H4 [9] = assay: Increase in FYVE-RFP+ vesicle intensity per cell in human H4 cells after 8 hrs relative to control; format: functional; parameters: concentration or dose not given beside the values; summary of the method: as §3
H4 [10] = assay: Increase in long-lived protein degradation in human H4 cells after 1 hr relative to control; format: functional; parameters: concentration or dose not given beside the values
H4 [11] = assay: Increase in long-lived protein degradation in human H4 cells after 2 hrs relative to control; format: functional; parameters: concentration or dose not given beside the values
H4 [12] = assay: Increase in long-lived protein degradation in human H4 cells after 4 hrs relative to control; format: functional; parameters: concentration or dose not given beside the values
H4 [13] = assay: Increase in long-lived protein degradation in human H4 cells after 24 hrs relative to control; format: functional; parameters: concentration or dose not given beside the values
H4 [14] = assay: Induction of light chain 3-GFP level in human H4 cells at 5.3 uM after 24 hrs by high throughput fluorescence microscopy relative to control; format: functional; summary of the method: as §1
H4 [15] = assay: Increase in light chain 3-GFP+ autophagosome vesicle area per cell in human H4 cells at 3.3 uM after 24 hrs by high throughput fluorescence microscopy relative to control; format: functional; summary of the method: as §2
H4 [16] = assay: Increase in light chain 3-GFP+ autophagosome vesicle number per cell in human H4 cells at 3.3 uM after 24 hrs by high throughput fluorescence microscopy relative to control; format: functional; summary of the method: as §2
H4 [17] = assay: Increase in light chain 3-GFP+ autophagosome vesicle intensity per cell in human H4 cells at 3.3 uM after 24 hrs by high throughput fluorescence microscopy relative to control; format: functional; summary of the method: as §2
H4 [18] = assay: Decrease in FYVE-RFP+ vesicle intensity per cell in human H4 cells after 2 hrs relative to control; format: functional; parameters: concentration or dose not given beside the values; summary of the method: as §3
H4 [19] = assay: Decrease in FYVE-RFP+ vesicle intensity per cell in human H4 cells after 4 hrs relative to control; format: functional; parameters: concentration or dose not given beside the values; summary of the method: as §3
H4 [20] = assay: Decrease in FYVE-RFP+ vesicle intensity per cell in human H4 cells after 8 hrs relative to control; format: functional; parameters: concentration or dose not given beside the values; summary of the method: as §3
H4 [21] = assay: Induction of light chain 3-GFP level in human H4 cells at 3.3 uM after 24 hrs by high throughput fluorescence microscopy relative to control; format: functional; summary of the method: as §1
H4 [22] = assay: Induction of light chain 3-GFP level in human H4 cells at 4.4 uM after 24 hrs by high throughput fluorescence microscopy relative to control; format: functional
Summary of the method: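 H4 cells stably expressing LC3-GFP, grown in DMEM with 10% FBS, penicillin/streptomycin and 2 mM L-glutamine at 37°C, 5% CO2. Cells were seeded in 96-well plates and exposed to library compounds at 3–12 μM for 24 h, then fixed in 4% paraformaldehyde and stained with 3 μg/ml DAPI. LC3-GFP spot number, size and intensity were measured by high-throughput fluorescence microscopy and expressed relative to DMSO. Triplicates, mean ± SD.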

H4 [23] = assay: Increase in light chain 3-GFP+ autophagosome vesicle area per cell in human H4 cells at 4.4 uM after 24 hrs by high throughput fluorescence microscopy relative to control; format: functional
Summary of the method: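 H4 cells stably expressing LC3-GFP, seeded in 96-well plates and exposed to compound for 24 h; screening concentrations were 3–12 μM, with rapamycin 0.22 μM and bafilomycin A1 0.40 μM. Cells fixed in 4% paraformaldehyde and stained with 3 μg/ml DAPI. Number, size and intensity of LC3-GFP spots measured by high-throughput fluorescence microscopy and expressed as percent of DMSO-treated wells. Rapamycin was the positive control. Triplicate wells, mean ± SD; experiments repeated three times.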

H4 [24] = assay: Increase in light chain 3-GFP+ autophagosome vesicle intensity per cell in human H4 cells at 4.4 uM after 24 hrs by high throughput fluorescence microscopy relative to control; format: functional
Summary of the method: (§4)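 H4 cells stably expressing LC3-GFP were grown in DMEM with 10% FBS and 2 mM L-glutamine at 37°C, 5% CO2. They were exposed to each compound for 24 h, with DMSO as negative and rapamycin as positive control. Cells were then fixed in 4% paraformaldehyde and stained with 3 μg/ml DAPI. High-throughput fluorescence imaging scored LC3-GFP spot number, size and intensity, expressed relative to DMSO. Mean ± SD of triplicates; experiments repeated three times.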

H4 [25] = assay: Induction of autophagy in human H4 cells; format: functional, cell-based
H4 [26] = assay: Effect on FYVE-RFP+ vesicle intensity per cell in human H4 cells after 2 hrs relative to control; format: functional; parameters: concentration or dose not given beside the values; summary of the method: as §3
H4 [27] = assay: Effect on FYVE-RFP+ vesicle intensity per cell in human H4 cells after 4 hrs relative to control; format: functional; parameters: concentration or dose not given beside the values; summary of the method: as §3
H4 [28] = assay: Effect on FYVE-RFP+ vesicle intensity per cell in human H4 cells after 8 hrs relative to control; format: functional; parameters: concentration or dose not given beside the values; summary of the method: as §3
H4 [29] = assay: Increase in light chain 3-GFP+ autophagosome vesicle number per cell in human H4 cells at 4.4 uM after 24 hrs by high throughput fluorescence microscopy relative to control; format: functional; summary of the method: as §4

SMILES: O=C1NCN(c2ccccc2)C12CCN(CCCC(c1ccc(F)cc1)c1ccc(F)cc1)CC2 [FLUSPIRILENE]
- Activity (H4 [1]): Active
- Activity (H4 [2]): Dose-dependent effect
- Activity [3]: inactive
- Activity (H4 [4]): 309.6%
- Activity (H4 [5]): 532.51%
- Activity (H4 [6]): 1593.16%
- Activity (H4 [7]): 224.98%
- Activity (H4 [8]): 142.15%
- Activity (H4 [9]): 108.53%
- Activity (H4 [10]): 93.82%
- Activity (H4 [11]): 143.17%
- Activity (H4 [12]): 144.79%
- Activity (H4 [13]): 145.5%
- Activity (H4 [14]): 143.3%

SMILES: COc1cc2c3cc1Oc1c(OC)c(OC)cc4c1[C@@H](Cc1ccc(OC(=O)c5ccc([N+](=O)[O-])cc5)c(c1)Oc1ccc(cc1)C[C@@H]3N(C)CC2)N(C)CC4 [E6 BERBAMINE]
- Activity (H4 [15]): 693.82%
- Activity (H4 [16]): 389.35%
- Activity (H4 [17]): 2447.47%
- Activity (H4 [18]): 59.73%
- Activity (H4 [19]): 54.54%
- Activity (H4 [20]): 58.69%
- Activity (H4 [10]): 100.96%
- Activity (H4 [11]): 91.62%
- Activity (H4 [12]): 96.53%
- Activity (H4 [13]): 93.45%
- Activity (H4 [21]): 131.16%

SMILES: CC/C(=C(\c1ccccc1)c1ccc(OCCN(C)C)cc1)c1ccccc1 [TAMOXIFEN]
- Activity (H4 [22]): 91.2%
- Activity (H4 [23]): 376.53%
- Activity (H4 [24]): 585.87%
- Activity (H4 [25]): inactive
- Activity (H4 [26]): 77.66%
- Activity (H4 [27]): 71.55%
- Activity (H4 [28]): 85.37%
- Activity (H4 [10]): 70.67%
- Activity (H4 [11]): 101.24%
- Activity (H4 [12]): 105.85%
- Activity (H4 [13]): 114.97%
- Activity (H4 [29]): 291.52%
